Only some compounds are listed: those with a hit (about 3.4% of all), similar ones and a draw of the others.
MEKK2 mut-MEK5 = signal of MEK5 binding to mutant human MEKK2 PB1 domain. bead flow cytometry, Alexa488-MEK5 binding to MEKK2 mutant. hit rate 0.35% among 290,000. percent response, % at 10 µM; in the data active = percent response above about 24%, passing the limit was not always enough
VIM-2 inhibitor = inhibitors of Pseudomonas aeruginosa VIM-2 metallo-beta-lactamase; purified VIM-2, nitrocefin hydrolysis, epi-absorbance fluorescence; hit rate 0.89% among 290,000; inhibition, % at 5.6 µM;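 active = inhibition above the mean of all tested compounds plus 3 SD, cutoff set per screening run, cut at about 7.5% in these data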;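 note: red hydrolysis product quenches plate fluorescence so inhibitors raise well fluorescence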
MEKK2wt PB1 HTS = raises or lowers MEK5 binding to wildtype human MEKK2 PB1 domain | Q9Y2U5 | bead flow cytometry, Alexa488-MEK5 binding to MEKK2 WT; actives lie on both sides | binding response (% of control), % at 10 µM | hit rate 1.1% among 290,000 | AID 1531; in the data active = binding response below about 67% or above about 130%
MEKK3 PB1 HTS = modulators (inhibitors or enhancers) of MEK5 binding to human MEKK3 PB1 domain | AID 1529 | bead-based flow cytometry, Alexa488-MEK5 binding to MEKK3; actives lie on both sides; 0 = blocked by unlabeled MEK5, 100 = vehicle | Q99759 | hit rate 1.4% among 290,000 | binding response (% of control), % at 10 µM;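 active = binding response more than 3 SD above or below the average of its plate-row segment, actives on both sides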;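 note: Alexa488 bead fluorescence after subtracting the streptavidin-only scavenger bead signal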
Target sequence (Q99759 whole entry, looked up, the tested form may be a part): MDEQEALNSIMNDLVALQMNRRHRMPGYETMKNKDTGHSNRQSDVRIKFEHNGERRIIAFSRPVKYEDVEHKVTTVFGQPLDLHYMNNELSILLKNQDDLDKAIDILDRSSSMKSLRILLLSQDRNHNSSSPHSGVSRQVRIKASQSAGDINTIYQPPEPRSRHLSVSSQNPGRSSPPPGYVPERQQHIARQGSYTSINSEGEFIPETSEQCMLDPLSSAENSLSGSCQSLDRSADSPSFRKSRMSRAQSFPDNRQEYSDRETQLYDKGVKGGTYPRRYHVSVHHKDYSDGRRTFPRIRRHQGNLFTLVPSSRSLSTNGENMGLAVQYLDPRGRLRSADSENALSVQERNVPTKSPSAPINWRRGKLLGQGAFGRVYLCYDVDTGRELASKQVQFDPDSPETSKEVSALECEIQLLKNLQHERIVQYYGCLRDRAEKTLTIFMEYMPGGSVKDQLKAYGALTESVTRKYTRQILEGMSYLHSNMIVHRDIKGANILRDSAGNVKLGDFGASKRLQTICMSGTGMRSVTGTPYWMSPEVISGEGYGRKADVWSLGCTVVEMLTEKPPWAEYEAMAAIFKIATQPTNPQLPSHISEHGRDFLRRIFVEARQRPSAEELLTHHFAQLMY
IMP-1 inhibitor = blocks Pseudomonas aeruginosa IMP-1 metallo-beta-lactamase; purified IMP-1, nitrocefin hydrolysis, epi-absorbance fluorescence; inhibition, % at 5.6 µM; hit rate 0.45% among 290,000;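 active = inhibition above the mean plus 3 SD of all compounds in the same screening run, cut at about 4.5% in these data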
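System: Purified recombinant IMP-1 metallo-beta-lactamase enzyme | Measured by: Fluorescence quenching readout, ex 480/em 530 nm | Replication: Singlicate | Incubation: 15 min preincubation plus 25 min reaction at 25 °C | Evaluation: Percent inhibition from optical density relative to buffer-blank wells | Benchmarks: DMSO with and without IMP-1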
MEKK2wt confirm = raises or lowers MEK5 binding to wildtype human MEKK2, retest; shares compounds with MEKK3 PB1 HTS; bead flow cytometry, Alexa488-MEK5 binding to MEKK2 WT; actives lie on both sides; binding response (% of control), % at 10 µM; hit rate 2.4% among 5,900; AID 1892; in the data active = binding response below about 16% or above about 210%; inactive = in between
MEKK2mut confirm = signal of MEK5 binding to mutant human MEKK2, retest; shares compounds with MEKK3 PB1 HTS; bead flow cytometry, Alexa488-MEK5 binding to MEKK2 mutant; percent response, % at 10 µM; hit rate 2% among 5,900; AID 1893; in the data active = percent response mostly above about 71%, no sharp cut-off; inactive = mostly below about 38%;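 note: higher means compound restores mutant binding toward wildtype level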
MEKK3 confirm = MEKK3-MEK5 PB1 inhibition, single concentration confirmation; binding response (% of control), % at 10 µM; bead flow cytometry, Alexa488-MEK5 binding to MEKK3; active compounds read low; hit rate 1.8% among 5,900; AID 1894; shares compounds with MEKK3 PB1 HTS;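 active = binding response below 72% of control, or above a set upper limit, though filed actives all read lower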;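 note: lower values mean stronger disruption of MEK5 binding to MEKK3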
Each line names hits and unclear results; the compound was inactive in the other large screens (follow-up assays come after a bar, where shown); [ ] = another dose, or the depositor's remark.

O=C(NCC1CCCO1)c1cccc(NC(=O)c2ccccc2)c1 (stereo not drawn)	none
CC(C)CN1CCNC(=O)C1CC(=O)NCc1cnn(-c2cccc(F)c2)c1 (stereo not drawn)	MEKK2wt PB1 HTS 138 | MEKK2wt confirm inactive | MEKK2mut confirm inactive | MEKK3 confirm inactive
Cc1ccc(NS(=O)(=O)c2cc([N+](=O)[O-])ccc2N/N=C/c2sc(N3CCOCC3)nc2-c2ccccc2)c(C)c1	MEKK3 PB1 HTS 10.0[inhibitor] (no result: MEKK2wt PB1 HTS) | MEKK2wt confirm inactive | MEKK2mut confirm inactive | MEKK3 confirm inactive
COCCNC(=O)COc1ncnc2scc(-c3ccc(F)cc3)c12	MEKK3 PB1 HTS 143.0 | MEKK2wt confirm inactive | MEKK2mut confirm inactive | MEKK3 confirm inactive
COc1cccc(OC)c1C(=O)N1CCOCC1	none
CN(C)S(=O)(=O)c1ccc(NC(=O)CSc2nc3ccccc3n2-c2ccccc2)cc1	none
O=C(NCCc1c[nH]c2ccccc12)c1cnccn1	MEKK3 PB1 HTS 74.0[inhibitor] | MEKK2wt confirm inactive | MEKK2mut confirm inactive | MEKK3 confirm inactive
Cc1ccc(S(=O)(=O)Nc2cccnc2)cc1	none
Clc1cccc(C2Nc3cccc4cccc(c34)N2)c1	none
COc1ccc(/C=C/c2c(-c3ccc(OC)cc3)oc3ccc(-c4ccc(OC)cc4)cc23)cc1	none
Cc1ccc(C2/C(=C(/O)c3cnn(-c4ccccc4)c3C)C(=O)C(=O)N2CCN2CCOCC2)o1 (stereo not drawn)	none
O=c1cc(N2CCCC2)c2ccccc2o1	MEKK3 PB1 HTS 1.0[inhibitor] (no result: MEKK2wt PB1 HTS) | MEKK2wt confirm inactive | MEKK2mut confirm inactive | MEKK3 confirm inactive
O=C(NC1CCCC1)c1ccc2c(c1)S(=O)(=O)c1ccccc1C2=O	none (no result: VIM-2 inhibitor, IMP-1 inhibitor)
Cc1ccc(-c2c(C(=O)N/N=C/c3ccoc3)nnn2-c2nonc2N)cc1	none
CCOC(=O)/C(C#N)=C/Nc1ccccc1OC	MEKK2wt PB1 HTS 2.0[inhibitor], MEKK3 PB1 HTS 2.0[inhibitor] | MEKK2wt confirm inactive | MEKK2mut confirm inactive | MEKK3 confirm inactive
CNC[C@H](Cc1ccccc1)NC[C@@H](Cc1cccc2ccccc12)NCCc1ccc(C)cc1	MEKK2 mut-MEK5 120, MEKK2wt PB1 HTS 364 | MEKK2wt confirm 255 | MEKK2mut confirm 100 | MEKK3 confirm inactive
Cc1nc(NCc2ccc3c(c2)OCO3)c2oc3ccccc3c2n1	MEKK3 PB1 HTS 70.0[inhibitor] | MEKK2wt confirm inactive | MEKK2mut confirm inactive | MEKK3 confirm inactive
O=C(Cn1c(C(F)(F)F)nc2ccccc21)OCC(=O)c1c[nH]c2ccccc12	MEKK2wt PB1 HTS 63[inhibitor] | MEKK2wt confirm inactive | MEKK2mut confirm inactive | MEKK3 confirm inactive
O=C(CN1CCCc2ccccc21)N/N=C/c1ccccc1O	MEKK3 PB1 HTS 128 | MEKK2wt confirm inactive | MEKK2mut confirm inactive | MEKK3 confirm inactive
COc1ccc(NC(=O)/C(C#N)=C\c2cc(C)n(-c3ccc(Oc4ccc([N+](=O)[O-])cn4)cc3)c2C)cc1	none
Cn1c(NC(=O)c2ccc(Cl)cc2)cc(=O)n(C)c1=O	MEKK3 PB1 HTS 136.0 | MEKK2wt confirm inactive | MEKK2mut confirm inactive | MEKK3 confirm inactive
O=C(NC(=S)Nc1ccc(CN2CCOCC2)cc1)c1cccc([N+](=O)[O-])c1	MEKK3 PB1 HTS 145 | MEKK2wt confirm inactive | MEKK2mut confirm inactive | MEKK3 confirm inactive
O=C(c1ccc(Cl)c(Cl)c1)N(Cc1ccco1)c1ccc(O)cc1	none
COc1cc(C(=O)NC2CCCNC2)cc(OC)c1OC (stereo not drawn)	none
COc1ccc2[nH]c(C)c(-c3csc(N)n3)c2c1	MEKK2 mut-MEK5 27 | MEKK2wt confirm inactive | MEKK2mut confirm inactive | MEKK3 confirm inactive

High-throughput results as filed in PubChem.
